Test results as given in ChEMBL document CHEMBL4651341, “The discovery of a novel series of compounds with single-dose efficacy against juvenile and adult Schistosoma species” (PLoS Negl Trop Dis, 2021).
In brackets after ≈: the same amount, converted by molar mass.

Tests used:
[1] = Partition coefficient of compound between n-octanol and PBS (pH7.4); format: physicochemical; conditions: octanol/water, pH 7.4
How it was run: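 Shake-flask method using octanol and PBS pH 7.4, each pre-saturated with the other. Compound was shaken 2 h at 850 rpm, 25 °C, then the phases were separated by centrifugation and both layers diluted and analysed by LC-MS/MS. LogD = log(octanol AUC × relative dilution / buffer AUC).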

Schistosoma mansoni [2] = assay: Concentration required to kill 50% of 21 day old worms 5 days after drug treatment.; format: functional, organism-based; conditions: Puerto Rican, 120 h
How it was run: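 Juvenile S. mansoni (Puerto Rican strain) were perfused from CD1 mice 3 weeks post-infection and washed. They were cultured 6–8 per well in 200 µL DMEM with 2 mM glutamine, penicillin/streptomycin and 10% FCS at 37 °C, 5% CO2. Viability of individual worms was scored on day 5 after dosing (120 h).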

[3] = Mean plasma concentration at 4h in Swiss albino male mice at […] per compound (administered orally in a mixture of 5 compounds to 3 mice) assessed by LCMS/MS.; format: ADME, organism-based; conditions: mouse, po
[4] = Mean oral bioavailability in Swiss albino male mice at […] per compound (administered in a mixture of 5 compounds to 3 mice) assessed by LCMS/MS.; further: dose 2.5 mg/kg; format: ADME, organism-based; conditions: male, Swiss albino, mouse, in vivo, read-out: Bioavailability
[5] = Mean time to peak plasma concentration in Swiss albino male mice at […] per compound (administered orally in a mixture of 5 compounds to 3 mice) assessed by LCMS/MS.; format: ADME, organism-based; conditions: mouse, po
[6] = Plasma protein binding determined at 10uM by LC-MS/MS.; format: ADME, cell-free; conditions: mouse
How it was run: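 Equilibrium dialysis of plasma spiked at 10 µM (0.1% DMSO) against PBS pH 7.4, 6 h at 37 °C, duplicates. Both chambers analysed by LC-MS/MS after acetonitrile precipitation. % free = buffer/plasma area ratio; recovery also calculated.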

[7] = Mean half-life in Swiss albino male mice at 1 mg/kg per compound (administered iv in a mixture of 5 compounds to 3 mice) assessed by LCMS/MS.; format: ADME, organism-based; conditions: mouse, in vivo
How it was run: (§1)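 Male Swiss albino mice (~30 g), 3 per experiment, mostly dosed as mixtures of 5 compounds iv via the lateral tail vein. Vehicle: 10% DMSO/90% 50 mM Na2HPO4 with 0.5% Tween-80. Plasma stored at −20 °C and quantified by LC-MS after acetonitrile precipitation.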

[8] = Plasma protein binding determined at 1uM by LC-MS/MS.; format: ADME, cell-free; conditions: mouse
[9] = Mean volume of distribution at steady state in Swiss albino male mice at 1 mg/kg per compound (administered iv in a mixture of 5 compounds to 3 mice) assessed by LCMS/MS.; format: ADME, organism-based; conditions: mouse, in vivo, read-out: Volume; how it was run: as §1
[10] = Mean plasma concentration at 24h in Swiss albino male mice at […] per compound (administered orally in a mixture of 5 compounds to 3 mice) assessed by LCMS/MS.; format: ADME, organism-based; conditions: mouse, po
Schistosoma mansoni [11] = assay: Concentration required to kill 50% of 42 day old worms 5 days after drug treatment.; format: functional, organism-based; conditions: Puerto Rican, 120 h
How it was run: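 Adult S. mansoni were perfused from CD1 mice 6 weeks post-infection and washed. They were cultured 3 pairs per well in 1 mL DMEM with 2 mM glutamine, penicillin/streptomycin and 10% FCS […] at 37 °C, 5% CO2. Viability of individual worms was scored on day 5 (120 h).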

[12] = Mean observed clearance in Swiss albino male mice at 1 mg/kg per compound (administered iv in a mixture of 5 compounds to 3 mice) assessed by LCMS/MS.; format: ADME, organism-based; conditions: male, Swiss albino, mouse, in vivo, read-out: Clearance (converted)
How it was run: as §1, with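 “Tween-80. Blood sampled at 5, 15, 30 min and 1, 2, 4, 8, 24 h.” for “Tween-80.”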

[13] = Solubility at 25 degC of compound (diluted from DMSO) in PBS at pH 7.4 determined after 24h (1h sonication, 22h shaking, 1h sonication) by LCMS/MS; format: physicochemical
[14] = Mean AUC inf in Swiss albino male mice at 1 mg/kg per compound (administered iv in a mixture of 5 compounds to 3 mice) assessed by LCMS/MS.; format: ADME, organism-based; conditions: male, Swiss albino, mouse, in vivo
How it was run: as §1, with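 “Tween-80. Blood sampled at 5, 15, 30 min and 1, 2, 4, 8, 24 h.” for “Tween-80.”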

[15] = Percentage of parent compound remaining after incubation for 30 minutes with cyropreserved mouse hepatocytes at a concentration of 1uM compound and […], determined by LCMS; format: ADME, tissue-based, Hepatocyte; conditions: cryopreserved mouse hepatocytes, read-out: Stability
How it was run: (§2)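 Compound was incubated at 1 µM final (2 µM working solution mixed 1:1 with hepatocyte suspension) in supplemented KHB pH 7.4. Conditions: 37 °C, 5% CO2, gentle mixing, duplicates. Reaction quenched with ice-cold acetonitrile containing standard; analysed by LC-MS/MS. % remaining = AUC at t / AUC at T0.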

[16] = Percentage of parent compound remaining after incubation for 90 minutes with cyropreserved mouse hepatocytes at a concentration of 1uM compound and […], determined by LCMS; format: ADME, tissue-based, Hepatocyte; conditions: cryopreserved mouse hepatocytes, read-out: Stability; how it was run: as §2
[17] = Percentage of parent compound remaining after incubation for 90 minutes with cyropreserved human hepatocytes at a concentration of 1uM compound and 1 million cells/uL, determined by LCMS/MS; format: ADME, tissue-based, Hepatocyte; conditions: cryopreserved human hepatocytes, read-out: Stability; how it was run: as §2
[18] = Concentration required to kill 50% HepG2 cells as detected by MTT staining; format: toxicity, cell-based; conditions: homo sapiens, read-out: TC50 (the source's name)
[19] = Concentration of drug in plasma at 4h following oral drug adminstration at given dose. Determined by LCMS/MS; format: ADME, organism-based; conditions: CD1, mouse
How it was run: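 Plasma sampled from the mice of the efficacy experiments, each animal sampled once: one animal per group at 1, 4 and 8 h, two per group at 24 h. Plasma prepared by acetonitrile protein precipitation and analysed by LC-MS against a 10-point calibration line spiked in blank matrix, with QCs at three or more levels.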

| Compound | Lipophilicity [1] | concentration at 4 h [3] | bioavailability [4] | Tmax [5] | Binding [6] | half-life [7] | Binding [8] | Vd [9] | concentration at 24 h [10] | clearance [12] | solubility kinetic at 24 h [13] | AUC(0-inf) [14] | remaining at 0.5 h, 1 µM [15] | remaining at 1.5 h, 1 µM [16] | remaining at 1.5 h, 1 µM [17] | concentration at 4 h [19] | EC50 (Schistosoma mansoni [2]) | EC50 (Schistosoma mansoni [11]) | CC50 [18] |
| --- | --- | --- | --- | --- | --- | --- | --- | --- | --- | --- | --- | --- | --- | --- | --- | --- | --- | --- | --- |
| CC(C)c1cc(-c2cn3c(-c4ccc5[nH]ncc5c4F)c(C(C)C)nc3cn2)ccc1F |  | 119 ng/mL | 64% | 0.5 h |  | 5.69 h |  | 4.48 L/kg | 4.17 ng/mL | 15 mL/min/kg | 0.784 µM (≈ 0.338 µg/mL) | 558 ng·h/mL |  | 46.2% | 37.7% |  | 4.96 nM | 3.98 nM | 11000 nM |
| CCc1nc2cnc(-c3ccc(F)c(C(C)C)c3)cn2c1-c1ccc2[nH]ncc2c1F |  |  |  |  |  |  |  |  |  |  |  |  |  | 59.3% | 37.8% |  | 5.4 nM | 3.9 nM | 11300 nM |
| CC(C)c1cc(-c2cn3c(-c4ccc5[nH]ncc5c4F)c(C4CCC4)nc3cn2)ccc1F |  |  |  |  |  |  |  |  |  |  | 1.35 µM (≈ 0.599 µg/mL) |  |  | 52.1% | 25.3% |  | 4.3 nM | 7.3 nM | 10900 nM |
| CC(C)c1cc(-c2cn3c(-c4ccc5[nH]ncc5c4F)c(C4CC4)nc3cn2)ccc1F | 6.53 = | 295 ng/mL | 149% | 1.33 h |  | 6.18 h |  |  |  |  |  | 530 ng·h/mL |  |  |  | 104 ng/mL |  |  | 15800 nM |

Now from value to compound, other results behind:

| Lipophilicity [1] | concentration at 4 h [3] | bioavailability [4] | Tmax [5] | Binding [6] | half-life [7] | Binding [8] | Vd [9] | concentration at 24 h [10] | clearance [12] | solubility kinetic at 24 h [13] | AUC(0-inf) [14] | remaining at 0.5 h, 1 µM [15] | remaining at 1.5 h, 1 µM [16] | remaining at 1.5 h, 1 µM [17] | concentration at 4 h [19] | Compound | EC50 (Schistosoma mansoni [2]) | EC50 (Schistosoma mansoni [11]) | CC50 [18] |
| --- | --- | --- | --- | --- | --- | --- | --- | --- | --- | --- | --- | --- | --- | --- | --- | --- | --- | --- | --- |
| 4.84 = | 43.9 ng/mL | 58.4% | 0.25 h | 99.965% | 4.46 h | 100% | 9.55 L/kg | 1.9 ng/mL | 41.2 mL/min/kg | 17.1 µM (≈ 7.55 µg/mL) | 203 ng·h/mL | 58.7% |  |  |  | Oc1ccc(-c2c(C(F)(F)F)nc3cnc(-c4cccc(C(F)(F)F)c4)cn23)c(F)c1 | < 443 nM | < 48.8 nM |  |
|  | 182 ng/mL | 114% | 0.667 h |  | 5.8 h |  | 5.68 L/kg | 8.87 ng/mL | 19.3 mL/min/kg |  | 433 ng·h/mL |  | 88.7% | 54% |  | Fc1c(-c2c(C(F)(F)F)nc3cnc(-c4cccc(OC(F)(F)F)c4)cn23)ccc2[nH]ncc12 | 23.4 nM | 20.6 nM | 9710 nM |
|  |  |  |  |  |  |  |  |  |  | 0.823 µM (≈ 0.423 µg/mL) |  |  | 88.6% | 101% |  | Fc1ccc(-c2cn3c(-c4ccc5[nH]ncc5c4F)c(C4CC4)nc3cn2)cc1S(F)(F)(F)(F)F | 29.5 nM | 17.3 nM | 14800 nM |
|  |  |  |  |  |  |  |  |  |  | 41.1 µM (≈ 20.9 µg/mL) |  |  | 84.9% | 40.2% |  | Oc1cc(F)c(-c2c(C3CC3)nc3cnc(-c4ccc(F)c(S(F)(F)(F)(F)F)c4)cn23)c(F)c1 | 10.4 nM | 5.78 nM | 10100 nM |
| 4.5 = | 655 ng/mL |  |  |  |  |  |  |  | 1.43 mL/min/kg |  |  |  |  |  | 1100 ng/mL | Fc1c(-c2c(C(F)(F)F)nc3cnc(-c4cccc(C(F)(F)C(F)(F)F)c4)cn23)ccc2[nH]ncc12 |  |  | 10900 nM |
